Assays:
[1] = molecular target: 5-hydroxytryptamine receptor 4 (Cavia porcellus) (UniProt O70528); assay: Displacement of [3H]GR-113808 from 5HT4 receptor in guinea pig striatum membrane at 10 nM; type: cell membranes
Method in brief: (§1)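 Guinea pig membranes (15 µg protein/mL) incubated 30 min at 37 °C with 0.6 nM [3H]GR113808 in 50 mM HEPES, pH 7.4, with fixed test concentrations. Nonspecific binding defined with 10 µM serotonin.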

[2] = molecular target: 5-hydroxytryptamine receptor 4 (Cavia porcellus, UniProt O70528); assay: Displacement of [3H]GR-113808 from 5HT4 receptor in guinea pig striatum membrane; type: cell membranes; method in brief: as §1
Chain of 5-hydroxytryptamine receptor 4 (Cavia porcellus, UniProt O70528) (O70528 whole entry): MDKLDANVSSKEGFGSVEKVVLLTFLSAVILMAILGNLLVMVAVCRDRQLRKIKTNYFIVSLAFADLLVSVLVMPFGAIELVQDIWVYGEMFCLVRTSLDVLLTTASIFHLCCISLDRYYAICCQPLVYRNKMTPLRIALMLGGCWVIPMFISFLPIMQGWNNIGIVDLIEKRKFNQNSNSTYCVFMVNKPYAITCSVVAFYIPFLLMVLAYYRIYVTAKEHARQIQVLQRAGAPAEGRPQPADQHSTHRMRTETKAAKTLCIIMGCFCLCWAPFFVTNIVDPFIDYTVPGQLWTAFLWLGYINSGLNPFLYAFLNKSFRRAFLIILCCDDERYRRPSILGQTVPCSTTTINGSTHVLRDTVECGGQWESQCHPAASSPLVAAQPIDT

[3] = molecular target: T1, 5-hydroxytryptamine receptor 1A (Homo sapiens, UniProt P08908); assay: Displacement of [3H]8OH-DPAT from human recombinant 5HT1A receptor
T1 sequence (P08908 whole entry): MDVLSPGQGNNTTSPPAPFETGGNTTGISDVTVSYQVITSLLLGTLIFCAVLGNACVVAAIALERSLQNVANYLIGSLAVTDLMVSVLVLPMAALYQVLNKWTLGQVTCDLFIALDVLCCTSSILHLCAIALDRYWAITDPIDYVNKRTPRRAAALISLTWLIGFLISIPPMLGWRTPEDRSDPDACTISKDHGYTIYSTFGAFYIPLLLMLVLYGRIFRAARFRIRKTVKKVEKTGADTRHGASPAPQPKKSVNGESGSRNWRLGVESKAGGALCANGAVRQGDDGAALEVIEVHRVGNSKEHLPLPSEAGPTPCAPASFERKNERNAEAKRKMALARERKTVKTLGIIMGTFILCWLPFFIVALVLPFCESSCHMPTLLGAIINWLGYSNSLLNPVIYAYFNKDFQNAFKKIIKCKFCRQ

[4] = molecular target: 5-hydroxytryptamine receptor 2A (Homo sapiens, UniProt P28223); assay: Displacement of [3H]ketanserin form human recombinant 5HT2A receptor
Chain of 5-hydroxytryptamine receptor 2A (P28223 whole entry): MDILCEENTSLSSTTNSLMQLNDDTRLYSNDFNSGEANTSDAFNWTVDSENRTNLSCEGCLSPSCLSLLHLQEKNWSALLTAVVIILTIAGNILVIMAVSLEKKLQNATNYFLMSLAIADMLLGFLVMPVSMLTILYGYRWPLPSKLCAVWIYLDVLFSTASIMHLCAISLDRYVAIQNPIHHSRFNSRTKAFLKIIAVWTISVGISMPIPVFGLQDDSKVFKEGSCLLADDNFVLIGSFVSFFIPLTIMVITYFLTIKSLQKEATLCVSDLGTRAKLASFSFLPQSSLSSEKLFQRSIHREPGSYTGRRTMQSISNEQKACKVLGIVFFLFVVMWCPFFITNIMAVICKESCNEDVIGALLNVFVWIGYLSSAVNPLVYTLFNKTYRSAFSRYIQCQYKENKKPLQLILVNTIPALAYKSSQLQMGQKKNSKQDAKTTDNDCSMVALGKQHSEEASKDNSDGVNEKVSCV

[5] = molecular target: 5-hydroxytryptamine receptor 2B (Homo sapiens, UniProt P41595); assay: Displacement of [3H]mesulergine from human recombinant 5HT2B receptor
Chain of 5-hydroxytryptamine receptor 2B (P41595 whole entry): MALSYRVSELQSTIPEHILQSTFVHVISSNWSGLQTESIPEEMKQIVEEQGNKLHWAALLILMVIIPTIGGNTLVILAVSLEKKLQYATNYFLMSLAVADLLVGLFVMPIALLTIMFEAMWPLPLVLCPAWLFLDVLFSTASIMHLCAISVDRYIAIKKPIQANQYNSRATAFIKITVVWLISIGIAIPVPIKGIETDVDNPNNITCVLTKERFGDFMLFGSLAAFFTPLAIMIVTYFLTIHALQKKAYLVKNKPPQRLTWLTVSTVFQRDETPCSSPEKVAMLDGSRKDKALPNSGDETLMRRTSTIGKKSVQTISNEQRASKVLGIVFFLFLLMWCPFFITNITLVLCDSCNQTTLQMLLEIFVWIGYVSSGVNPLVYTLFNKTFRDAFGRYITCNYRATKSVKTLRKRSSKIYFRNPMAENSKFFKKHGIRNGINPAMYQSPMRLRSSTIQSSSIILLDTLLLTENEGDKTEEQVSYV

[6] = molecular target: T2, 5-hydroxytryptamine receptor 2C (Homo sapiens, UniProt P28335); assay: Displacement of [3H]mesulergine from human recombinant 5HT2C receptor
T2 sequence (P28335 whole entry): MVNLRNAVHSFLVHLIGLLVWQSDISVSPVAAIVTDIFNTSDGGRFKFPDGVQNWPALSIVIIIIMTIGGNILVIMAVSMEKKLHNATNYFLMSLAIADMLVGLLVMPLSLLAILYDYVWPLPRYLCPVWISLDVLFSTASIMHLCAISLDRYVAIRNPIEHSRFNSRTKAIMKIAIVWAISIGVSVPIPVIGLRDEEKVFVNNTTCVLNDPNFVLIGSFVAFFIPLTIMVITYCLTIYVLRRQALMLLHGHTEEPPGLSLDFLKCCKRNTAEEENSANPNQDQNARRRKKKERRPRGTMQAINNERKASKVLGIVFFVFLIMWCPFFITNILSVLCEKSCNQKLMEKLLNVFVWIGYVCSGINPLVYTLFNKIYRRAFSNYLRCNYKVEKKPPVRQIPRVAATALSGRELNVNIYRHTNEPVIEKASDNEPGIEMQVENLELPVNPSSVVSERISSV

[7] = molecular target: T3, 5-hydroxytryptamine receptor 3A (Homo sapiens, UniProt P46098); assay: Displacement of [3H]granisetron from human recombinant 5HT3 receptor
T3 sequence (P46098 whole entry): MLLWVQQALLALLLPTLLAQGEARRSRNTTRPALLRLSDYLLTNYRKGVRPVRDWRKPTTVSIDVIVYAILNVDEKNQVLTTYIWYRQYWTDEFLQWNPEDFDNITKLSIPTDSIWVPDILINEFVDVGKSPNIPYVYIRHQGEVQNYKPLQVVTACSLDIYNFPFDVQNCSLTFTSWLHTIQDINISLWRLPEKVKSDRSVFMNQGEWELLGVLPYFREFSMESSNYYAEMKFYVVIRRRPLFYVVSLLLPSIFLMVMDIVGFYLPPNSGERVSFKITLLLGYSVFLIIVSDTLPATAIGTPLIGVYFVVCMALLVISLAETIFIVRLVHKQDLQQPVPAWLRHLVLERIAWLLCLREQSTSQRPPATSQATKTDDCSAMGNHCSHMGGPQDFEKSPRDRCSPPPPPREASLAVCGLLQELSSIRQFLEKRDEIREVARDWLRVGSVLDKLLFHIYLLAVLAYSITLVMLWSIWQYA

[8] = molecular target: 5-hydroxytryptamine receptor 6 (Homo sapiens, UniProt P50406); assay: Displacement of [3H]LSD form human recombinant 5HT6 receptor
Chain of 5-hydroxytryptamine receptor 6 (P50406 whole entry): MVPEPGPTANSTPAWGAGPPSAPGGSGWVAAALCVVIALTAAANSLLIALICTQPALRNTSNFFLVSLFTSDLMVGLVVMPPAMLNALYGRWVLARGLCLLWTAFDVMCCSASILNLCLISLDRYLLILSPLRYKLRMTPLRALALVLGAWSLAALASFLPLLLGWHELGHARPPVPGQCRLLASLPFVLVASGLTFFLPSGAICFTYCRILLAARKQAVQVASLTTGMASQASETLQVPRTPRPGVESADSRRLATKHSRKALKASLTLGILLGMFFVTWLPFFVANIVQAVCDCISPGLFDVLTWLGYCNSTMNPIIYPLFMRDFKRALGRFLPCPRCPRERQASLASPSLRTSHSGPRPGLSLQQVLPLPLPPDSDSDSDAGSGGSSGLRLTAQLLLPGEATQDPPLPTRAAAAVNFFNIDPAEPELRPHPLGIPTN
Method in brief: (§2)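 Membranes from sf9 cells expressing human 5-HT6 (14 µg/mL) or 5-HT7 (38 µg/mL) incubated 90 min at 27 °C with 2 nM [3H]LSD in 50 mM Tris-HCl containing 10 mM MgSO4 and 0.5 mM EDTA. Nonspecific binding defined with clozapine (10 and 250 µM).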

[9] = molecular target: 5-hydroxytryptamine receptor 7 (Homo sapiens, UniProt P34969); assay: Displacement of [3H]LSD form human recombinant 5HT7 receptor; method in brief: as §2
Chain of 5-hydroxytryptamine receptor 7 (P34969 whole entry): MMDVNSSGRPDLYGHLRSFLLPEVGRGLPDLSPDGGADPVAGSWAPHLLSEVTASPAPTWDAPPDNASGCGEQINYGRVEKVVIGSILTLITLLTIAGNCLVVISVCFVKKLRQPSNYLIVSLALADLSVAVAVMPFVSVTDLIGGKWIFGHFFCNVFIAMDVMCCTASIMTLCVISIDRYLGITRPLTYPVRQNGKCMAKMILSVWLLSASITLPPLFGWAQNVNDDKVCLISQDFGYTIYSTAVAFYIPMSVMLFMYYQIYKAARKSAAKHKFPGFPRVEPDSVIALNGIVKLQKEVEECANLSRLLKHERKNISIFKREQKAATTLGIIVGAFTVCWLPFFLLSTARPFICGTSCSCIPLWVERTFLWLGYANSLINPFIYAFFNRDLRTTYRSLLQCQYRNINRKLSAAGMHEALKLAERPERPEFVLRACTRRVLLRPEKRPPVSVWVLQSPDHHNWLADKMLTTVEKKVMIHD

[10] = molecular target: 5-hydroxytryptamine receptor 4 (Cavia porcellus) (UniProt O70528); assay: Displacement of [3H]GR-113808 from 5HT4 receptor in guinea pig striatum membrane at 1 uM; type: cell membranes; method in brief: as §1
Mus musculus [11] = assay: Inhibition of scopolamine-induced immediate working memory deficit in NMRI mouse at 1 mg/kg, ip by Y-maze test relative to control; type: functional; set-up: scale not given: the % may be the effect or the level left; details: route intraperitoneal
Method in brief: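 Spontaneous alternation in male NMRI mice. Scopolamine 1 mg/kg ip in saline induces the working-memory deficit; groups are saline+saline, saline+scopolamine, drug+saline and drug+scopolamine. Alternation % = actual alternations/(total arm entries − 2) × 100. ANOVA plus Fisher PLSD, p<0.05.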

Mus musculus [12] = assay: Acute toxicity in NMRI mouse assessed as behavioral changes at 25 mg/kg, ip by CNS activity test; type: organism-based, Central nervous system; set-up: dose 25 mg/kg, route intraperitoneal; details: in vivo
Method in brief: (§3)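 Male NMRI mice (20–24 g) given ip drug in saline (10 mL/kg), groups of 4. Behavioural and neurological changes scored against controls by a standardized observation technique at 30 min, 3 h and 24 h post-dose. Approximate LD50 derived from deaths counted at 24 h.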

Mus musculus [13] = assay: Antinociceptive activity against acetic acid-induced writhing in NMRI mouse assessed as number of stretches at 0.01 mg/kg, ip by writhing test; type: functional; details: route intraperitoneal
Method in brief: (§4)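 Groups of 8 male NMRI mice (20–24 g). Compound or reference given ip in saline (10 mL/kg) 15 min before ip 0.6% aqueous acetic acid (10 mL/kg). Stretches (back arching, pelvic rotation, hind-limb extension) counted over 10 min, beginning 10 min after acid. ANOVA + Fisher PLSD versus control.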

Mus musculus [14] = assay: Antinociceptive activity against acetic acid-induced writhing in NMRI mouse assessed as number of stretches at 0.1 mg/kg, ip by writhing test; type: functional; details: route intraperitoneal; method in brief: as §4
Mus musculus [15] = assay: Antinociceptive activity against acetic acid-induced writhing in NMRI mouse assessed as number of stretches at 1 mg/kg, ip by writhing test; type: functional; details: route intraperitoneal; method in brief: as §4
[16] = molecular target: T3, 5-hydroxytryptamine receptor 3A; assay: Binding affinity at 5HT3 receptor
[17] = molecular target: 5-hydroxytryptamine receptor 4 (Homo sapiens, UniProt Q13639); assay: Binding affinity at 5HT4 receptor
Chain of 5-hydroxytryptamine receptor 4 (Homo sapiens, UniProt Q13639) (Q13639 whole entry): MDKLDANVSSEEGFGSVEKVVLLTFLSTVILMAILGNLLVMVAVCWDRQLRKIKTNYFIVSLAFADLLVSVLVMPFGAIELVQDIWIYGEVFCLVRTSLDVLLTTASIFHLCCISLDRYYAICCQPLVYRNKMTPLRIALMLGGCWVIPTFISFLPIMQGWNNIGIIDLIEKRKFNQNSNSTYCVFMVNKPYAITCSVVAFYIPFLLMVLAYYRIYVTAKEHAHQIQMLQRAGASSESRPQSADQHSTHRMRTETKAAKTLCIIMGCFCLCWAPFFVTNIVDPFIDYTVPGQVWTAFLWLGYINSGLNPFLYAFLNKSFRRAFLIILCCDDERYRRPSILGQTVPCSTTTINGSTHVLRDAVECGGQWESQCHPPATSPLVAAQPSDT

Mus musculus [18] = assay: Analgesic activity in NMRI mouse assessed as reaction time taken to lick fore paw at 8 mg/kg, ip after 15 mins of administration by hot plate test; type: functional; details: route intraperitoneal
Method in brief: (§5)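 Hot plate at 55 °C, male NMRI mice (20–24 g), groups of 10. Drug given ip in saline (10 mL/kg). Baseline latency to forepaw licking taken twice before dosing, and mice had to respond within 4–12 s. Latency read at 15 and 30 min after injection, with a 30 s cutoff. Data as mean ± SEM, ANOVA plus Fisher PLSD.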

Mus musculus [19] = assay: Analgesic activity in NMRI mouse assessed as reaction time taken to lick fore paw at 8 mg/kg, ip after 30 mins of administration by hot plate test; type: functional; details: route intraperitoneal; method in brief: as §5
Mus musculus [20] = assay: Antinociceptive activity against acetic acid-induced writhing in NMRI mouse assessed as number of stretches at 5 mg/kg, ip by writhing test; type: functional; details: route intraperitoneal; method in brief: as §4
[21] = molecular target: T3, 5-hydroxytryptamine receptor 3A; assay: Displacement of [3H]granisetron form 5HT3 receptor in hybrid […] cells; type: cell-based
Method in brief: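 NG108-15 cell membranes (0.5 mg protein/mL) incubated 60 min at 25 °C with 1 nM [3H]granisetron in 50 mM Tris-HCl, pH 7.4, plus 25 mM NaCl. Percent inhibition measured at 10^-6 and 10^-7 M; for some compounds Ki calculated from 8–10-point inhibition curves (Ki ± SEM).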

Mus musculus [22] = assay: Antinociceptive activity against acetic acid-induced writhing in NMRI mouse assessed as number of stretches at 30 mg/kg, ip by writhing test; type: functional; details: route intraperitoneal; method in brief: as §4
Mus musculus [23] = assay: Acute toxicity in NMRI mouse assessed as behavioral changes at 5 mg/kg, ip by CNS activity test; type: organism-based, Central nervous system; set-up: dose 5 mg/kg, route intraperitoneal; details: in vivo; method in brief: as §3

Chain of 5-hydroxytryptamine receptor 4 (Cavia porcellus) (O70528 whole entry): as the sequence (O70528 whole entry) above

## CCN1CCC(COc2nc3ccsc3n3cccc23)CC1
[1]
  inhibition: 42%
[2]
  Ki: 19.1 nM
[3]
  IC50: > 100000 nM
[4]
  IC50: 8130 nM
[5]
  IC50: 9.77 nM
[6]
  IC50: 5620 nM
[7]
  IC50: > 1000 nM
[8]
  IC50: > 10000 nM
[9]
  IC50: > 1000 nM
[10]
  inhibition: 84%

## COC(=O)C1=CCCN(C)C1 [ARECOLINE]
Mus musculus [11]
  Activity: 64%

## COC(=O)C(c1ccccc1)C1CCCCN1 (configuration not stated) [METHYLPHENIDATE]
Mus musculus [12]
  Activity: Toxic

## Cn1cc(C(=O)OCC2CCN(CCNS(C)(=O)=O)CC2)c2ccccc21
Mus musculus [13]
  Activity: 21.1
Mus musculus [14]
  Activity: 14.8
Mus musculus [15]
  Activity: 14.3
[16]
  Ki: > 10000 nM
[17]
  Ki: 0.158 nM

## COc1[nH]c2ccc(F)cc2c1C(=O)OCC1CCN(CCNS(C)(=O)=O)CC1
Mus musculus [13]
  Activity: 19.1
Mus musculus [14]
  Activity: 13.2
Mus musculus [15]
  Activity: 12.9

## CN1CC[C@]23c4c5ccc(O)c4O[C@H]2[C@@H](O)C=C[C@H]3[C@H]1C5 [MORPHINE]
Mus musculus [18]
  Time: 30 s
Mus musculus [19]
  Time: 26 s

## CCCCN1CCC(COc2nc3ccsc3n3cccc23)CC1
[1]
  inhibition: 31%
[2]
  Ki: 20.9 nM
[3]
  IC50: 5250 nM
[4]
  IC50: 166 nM
[5]
  IC50: 52.5 nM
[6]
  IC50: 29500 nM
[7]
  IC50: > 10000 nM
[8]
  IC50: > 10000 nM
[9]
  IC50: > 1000 nM
[10]
  inhibition: 100%

## CN1C(C(=O)Nc2ccccn2)=C(O)c2ccccc2S1(=O)=O [PIROXICAM]
Mus musculus [20]
  Activity: 2.2

## c1ccc(CN2CCN(c3nc4ccsc4n4cccc34)CC2)cc1
[2]
  IC50: > 10000 nM
[21]
  IC50: 1.41 nM

## CC(=O)Oc1ccccc1C(=O)O [ASPIRIN]
Mus musculus [22]
  Activity: 8.3

## OCCN1CCN(CCCN2c3ccccc3Sc3ccc(Cl)cc32)CC1 [PERPHENAZINE]
Mus musculus [23]
  Activity: Toxic
